STAT1 activator: STAT1 signaling activation; NIH 3T3 STAT1-luciferase reporter, IFN-gamma, luminescence; 100% = IFN-gamma alone, no compound; activation (% of control), % at 5.5 µM; 200,000 tested, 2.6% active;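 active = activation above the screen-wide mean activation plus 3 SD, cut at about 130% in these data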;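 note: raw ratio to IFN-gamma control signal so 100% means no change and 0% no light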
APP 5'UTR act: APP 5'UTR luciferase reporter activation; SH-SY5Y APP 5'UTR luciferase reporter, luminescence; zero percent = DMSO vehicle wells; activation, % at 2 µM; 190,000 tested, 1% active;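 active = activation above a set limit, based on mean plus 3 SD of controls, cut at about 140% in these data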
NF-kB expr up: raises NF-kB expression in human neuronal cells | NF-kB reporter expression; active compounds read high | fold change at 12.5 µM | 190,000 tested, 1.6% active | AID 1239; in the data active = fold change above about 3.3
FLuc act counter: firefly luciferase counter-screen for stimulation assays; P08659; 200,000 tested, under 10 active; activation factor at 10 µM; ATPlite luciferase biochemical, luminescence, 10 min; 0 = ATP-free wells, 1 = DMSO control;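 active = luciferase activation factor, scaled between plate controls, of at least 2 with compound at 10 µM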
Target sequence (P08659 whole entry, looked up): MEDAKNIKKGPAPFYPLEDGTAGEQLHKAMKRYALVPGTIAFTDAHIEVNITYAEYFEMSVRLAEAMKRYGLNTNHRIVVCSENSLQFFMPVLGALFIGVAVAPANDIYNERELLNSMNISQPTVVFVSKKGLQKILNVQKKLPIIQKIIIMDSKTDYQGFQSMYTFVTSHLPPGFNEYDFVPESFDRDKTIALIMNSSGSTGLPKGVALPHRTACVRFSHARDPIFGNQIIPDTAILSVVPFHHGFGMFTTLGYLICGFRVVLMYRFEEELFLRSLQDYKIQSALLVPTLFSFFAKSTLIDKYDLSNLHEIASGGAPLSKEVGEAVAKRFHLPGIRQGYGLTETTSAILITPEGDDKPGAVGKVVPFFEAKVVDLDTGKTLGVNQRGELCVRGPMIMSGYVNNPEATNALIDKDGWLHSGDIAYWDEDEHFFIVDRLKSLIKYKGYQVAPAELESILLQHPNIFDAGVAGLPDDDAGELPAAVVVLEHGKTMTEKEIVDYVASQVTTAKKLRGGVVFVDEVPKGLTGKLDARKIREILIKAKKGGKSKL
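assay system = Luciferase/luciferin detection reagent, cell-free biochemical luciferase assay | also added = ATP substrate | times = 10 min post-reagent at room temperature | measured by = luminescence from luciferase reaction | measure = luciferase activation, seen as luminescence increase over controls | benchmarks = low control with PBS replacing ATP, high control enzyme plus ATP without compound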
FLuc inh counter: Photinus pyralis luciferase inhibition counter-screen | inhibition, % at 10 µM | ATPLite firefly luciferase biochemical luminescence, 10 min | AID 1006 | 200,000 tested, 1.5% active | P08659;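 active = inhibition above about 50% when tested at 10 µM, limit read from the data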
The depositor's hits bear a star. This is a sample that favours compounds with a hit; in the whole collection about 4.1% have one here.

For NCCN=C1NS(=O)(=O)c2ccccc21 the results were STAT1 activator 101.8, APP 5'UTR act 5.9, NF-kB expr up 0.94, FLuc act counter 1 and FLuc inh counter -0.2.
CCCCC(=O)Nc1ccc(C(=O)NNC(=O)c2ccc(C)c(Br)c2)cc1 was read as STAT1 activator 95.0, APP 5'UTR act -18.9, NF-kB expr up 1.2, FLuc act counter 1 and FLuc inh counter -1.6.
Screening Cc1nc2ccc(NC(=O)CCS(=O)(=O)c3ccccc3)cc2s1 returned STAT1 activator 119.3, APP 5'UTR act -4.7, NF-kB expr up 1.65, FLuc act counter 0.9 and FLuc inh counter 8.9.
Screening Cc1ccc2nc(-c3ccc(S(=O)(=O)N4CCOCC4)cc3)cn2c1 returned STAT1 activator 103.7, APP 5'UTR act -13.4, NF-kB expr up 0.93, FLuc act counter 1 and FLuc inh counter -1.7.
For CCCCCc1ccc(-c2ccc(/C=C/C(=O)O)cc2)nc1 the results were STAT1 activator 111.0, APP 5'UTR act -20.9, NF-kB expr up 4.57*, FLuc act counter 0.2 and FLuc inh counter 78.1*.
For CC(=O)C1=C(O)C(=O)N(c2nccs2)C1c1ccc(F)cc1 (stereo unspecified) the results were STAT1 activator 89.0, APP 5'UTR act -8.0, NF-kB expr up 1.35, FLuc act counter 1.1 and FLuc inh counter -7.6.
Screening O=C(c1ccc(-c2nc3ccccc3s2)s1)N1CCOCC1 returned STAT1 activator 28.2, APP 5'UTR act 65.1, NF-kB expr up 1.08, FLuc act counter 0 and FLuc inh counter 96.0*.
For Clc1ccc(-n2nnc(-c3cccnc3Cl)n2)cc1Cl the results were STAT1 activator 135.4*, APP 5'UTR act 164.4*, NF-kB expr up 2.52, FLuc act counter 0.8 and FLuc inh counter 16.1.
Cc1cc(=O)n2[nH]c(-c3ccc(F)cc3)cc2n1 was read as STAT1 activator 122.7, APP 5'UTR act 21.6, NF-kB expr up 2.36, FLuc act counter 0.8 and FLuc inh counter 15.7.
Screening C=CCn1c(C)cc(C2=NNC(=NC(C)(C)C)SC2)c1C returned STAT1 activator 107.8, APP 5'UTR act 127.6, NF-kB expr up 0.37, FLuc act counter 0.1 and FLuc inh counter 89.7*.
CC(C)C(=O)Nc1cccc(-c2nc3ccccc3o2)c1 was read as STAT1 activator 119.9, NF-kB expr up 1.55, FLuc act counter 1 and FLuc inh counter -2.2.
Screening Cc1cccc(C)c1NC(=O)Cn1cnc2c(=O)n(C)c(=O)n(C)c21 returned STAT1 activator 91.6, APP 5'UTR act -4.2, NF-kB expr up 0.89, FLuc act counter 1.1 and FLuc inh counter -10.3.
For CN(C)C(=S)N=Nc1[nH]c2ccccc2c1O the results were STAT1 activator 176.2*, APP 5'UTR act -11.7, NF-kB expr up 0.26, FLuc act counter 0.9 and FLuc inh counter 12.9.
CCCC(=O)NC(=S)Nc1cccc(Cl)c1N1CCCCC1 was read as STAT1 activator 107.7, APP 5'UTR act 3.0, NF-kB expr up 1.25, FLuc act counter 1 and FLuc inh counter 0.0.
Cc1ccc(CN2CCN(CC(C)C)C(CCO)C2)s1 (stereo unspecified) was read as STAT1 activator 134.9*, APP 5'UTR act 75.9, NF-kB expr up 2.57, FLuc act counter 1 and FLuc inh counter 2.4.
For CCOC(=O)N/N=C/C(Cl)=C/c1ccccc1 the results were STAT1 activator 122.8, APP 5'UTR act 25.3, NF-kB expr up 2.05, FLuc act counter 0.7 and FLuc inh counter 27.4.
For CSc1ccccc1NC(=O)c1cnc2scc(C)n2c1=O the results were STAT1 activator 100.6, APP 5'UTR act 15.2, NF-kB expr up 1.11, FLuc act counter 1 and FLuc inh counter -2.0.
Screening COC(=O)c1cc(NC(=O)/C=C/c2ccc3c(c2)OCO3)cc(C(=O)OC)c1 returned STAT1 activator 96.3, APP 5'UTR act -7.6, NF-kB expr up 0.49, FLuc act counter 1.1 and FLuc inh counter -5.2.
c1ccn2cc(CSc3nnc4ccccn34)nc2c1 was read as STAT1 activator 146.7*, APP 5'UTR act 94.4, NF-kB expr up 2.27, FLuc act counter 1 and FLuc inh counter -3.4.
For O=C(CCc1nnc(-c2ccccc2)o1)NC1CCCCC1 the results were STAT1 activator 130.5*, APP 5'UTR act 23.3, NF-kB expr up 1.85, FLuc act counter 1 and FLuc inh counter -4.4.
For COc1ccccc1/C=C/C(=O)N1CCC(c2ccccc2)C1 (stereo unspecified) the results were STAT1 activator 134.2*, APP 5'UTR act 52.0, NF-kB expr up 2.38, FLuc act counter 0.7 and FLuc inh counter 34.8.
For Clc1ccc(SCc2cc(-c3ccccc3)no2)cc1 the results were STAT1 activator 108.5, APP 5'UTR act 5.2, NF-kB expr up 1.36, FLuc act counter 1.1 and FLuc inh counter -5.7.
`CCOC(=O)c1cc(C(=O)Nc2ccccc2F)nn1C` gave STAT1 activator 133.4*, APP 5'UTR act 11.2, NF-kB expr up 5.89*, FLuc act counter 0.9 and FLuc inh counter 14.4.
For O=c1c2ccccc2nnn1COc1ccc(F)cc1Cl the results were STAT1 activator 143.8*, APP 5'UTR act 24.9, NF-kB expr up 2.33, FLuc act counter 0.9 and FLuc inh counter 7.7.
CC(C)Cn1c(O)c(/C=C2\C=NN=C2c2ccccc2)sc1=S was read as STAT1 activator 101.3, APP 5'UTR act 2.2, NF-kB expr up 0.81, FLuc act counter 1 and FLuc inh counter -4.2.
Cc1ccc2nc(-c3ccc(NC(=O)CNC4CC4)cc3)sc2c1 was read as STAT1 activator 114.5, APP 5'UTR act 199.0*, NF-kB expr up 5.33*, FLuc act counter 0.8 and FLuc inh counter 17.5.
For Oc1cc2c(cc1C(c1ccc(Br)cc1)N1CCCC1)OCO2 (stereo unspecified) the results were STAT1 activator 100.1, APP 5'UTR act -7.1, NF-kB expr up 0.98, FLuc act counter 1 and FLuc inh counter -4.1.
Cc1cnc(C(=O)OCC(=O)NC2CCCCCC2)cn1 was read as STAT1 activator 100.5, APP 5'UTR act -0.7, NF-kB expr up 1.02, FLuc act counter 1.1 and FLuc inh counter -5.2.
CCOC(=O)C1=C(CSc2nc(-c3ccccc3)ccc2C#N)OC(N)=C(C#N)C1c1cccnc1 (stereo unspecified) was read as STAT1 activator 107.3, APP 5'UTR act 43.2, NF-kB expr up 3.84*, FLuc act counter 1.1 and FLuc inh counter -6.2.
Screening COc1ccc(NC(=O)N2CC(C)OC(C)C2)cc1OC (stereo unspecified) returned STAT1 activator 101.9, APP 5'UTR act 0.0, NF-kB expr up 0.94, FLuc act counter 1.1 and FLuc inh counter -14.0.
Screening COc1ccc(-n2ncc3c(N4CCCCC4)ncnc32)cc1 returned STAT1 activator 33.5, APP 5'UTR act 39.3, NF-kB expr up 0.27, FLuc act counter 0.1 and FLuc inh counter 94.3*.
Cc1ccc(S(=O)(=O)Nc2ccc(-c3nc4ccc(C)cc4s3)cc2)cc1 was read as STAT1 activator 107.7, APP 5'UTR act 3.0 and NF-kB expr up 0.84.
COc1ccc(CCNc2nnc(Sc3nnnn3-c3ccccc3)s2)cc1OC was read as STAT1 activator 92.8, APP 5'UTR act -93.9, NF-kB expr up 3.74*, FLuc act counter 1.1 and FLuc inh counter -5.9.
